Common to all, as to format: functional, cell-based
The subject of test [1] is Jurkat. The test can be described thus: Antiproliferative activity against human Jurkat cells after 72 hrs by MTT assay. Put shortly:
(§1)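 Exponentially growing cells were counted by trypan blue exclusion and seeded at 10^4 cells/well in 96-well plates to keep growth logarithmic. Cells were exposed to compound for 72 h, then read by tetrazolium (MTT) colorimetry. IC50 is the concentration giving 50% growth inhibition versus untreated control. Values are means (SD) of three independent experiments, each in quadruplicate.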

Test [2] relates to K562. The test can be described thus: Antiproliferative activity against human K562 cells after 72 hrs by MTT assay. Conditions: K562, 72 h. In outline:
(§2)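 Exponentially growing cells were counted by trypan blue exclusion and seeded at 10^4 cells/well in 96-well plates to keep growth logarithmic. Cells were exposed to compound for 72 h, then read by tetrazolium (MTT) colorimetry. Values are means (SD) of three independent experiments, each in quadruplicate.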

The subject of test [3] is MRC5. The test can be described thus: Antiproliferative activity against human MRC5 cells after 72 hrs by MTT assay. Conditions: MRC5, 72 h. In outline:
(§3)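 Seeded at 5 × 10^3 cells/well in 96-well plates after harvesting in exponential growth and trypan blue counting. MRC-5 are normal foetal lung fibroblasts. Exposure was 72 h, with MTT colorimetric read-out. Results are means (SD) of three independent experiments done in quadruplicate.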
(In general: Formazan colour is commonly taken as a measure of viable cells.)

Test [4] deals with HeLa. The test can be described thus: Antiproliferative activity against human HeLa cells after 72 hrs by MTT assay. Put shortly: as §3
Test [5] relates to HL-60. Nature of the test: Antiproliferative activity against human HL60 cells after 72 hrs by MTT assay. Conditions: HL-60, 72 h. Put shortly:
as §1

Test [6] concerns Raji. The test can be described thus: Antiproliferative activity against human Raji cells after 72 hrs by MTT assay. In outline: as §2

Where only a bound is given, the exact number is not on record here.

The term IC50 denotes the concentration that inhibits the measured activity by half. Consider `O=C1CC2O[C@H](Cc3ccccc3)C(O)C2O1` (single isomer, unassigned), for which the IC50 was 2520 nM in test [1]; 510 nM in test [2]; more than 100000 nM in test [3]; 4420 nM in test [4]; 43800 nM in test [5]; 1030 nM in test [6].
For the compound `O=C1C[C@H]2O[C@H]([C@H](OC(=O)c3ccccc3)c3ccccc3)[C@H](O)[C@H]2O1`, the IC50 in test [1] was 360 nM; in test [2], 230 nM; in test [3] it was more than 100000 nM; in test [4] it was 5690 nM; in test [5], 120 nM; in test [6] it was 1010 nM.
Turning to `O=C1CC[C@@H]([C@@H](O)[C@H](O)[C@H](O)c2ccccc2)O1`, the IC50 in test [1] was 2230 nM; in test [2] it was 540 nM; in test [3], more than 100000 nM; in test [4] it was 2340 nM; in test [5], 90 nM; in test [6], 2210 nM.
`O=C(/C=C/c1ccccc1)O[C@H](c1ccccc1)[C@H]1O[C@@H]2CC(=O)O[C@@H]2[C@H]1O` [(+)-CRASSALACTONE C]: the IC50 in test [2] is 3560 nM; in test [3] it was more than 100000 nM; in test [5], more than 100000 nM.
Regarding `O=C1C[C@H]2O[C@H]([C@H](O)c3ccccc3)[C@H](O)[C@H]2O1`, the IC50 in test [1] was 32500 nM; in test [2] it was 410 nM; in test [3] it was more than 100000 nM; in test [4], 8320 nM; in test [5], more than 100000 nM; in test [6], 18400 nM.

These data come from ChEMBL document CHEMBL1177850, “Design, synthesis and antiproliferative activity of styryl lactones related to (+)-goniofufurone” (Eur J Med Chem, 2010).
